# Active and inactive are the calls of the source. The calls are words filed in the database; no cut-off is given here.
# Assays:
# Danio rerio [1] = species: Danio rerio; assay: Antidiabetic retinopathic activity in zebrafish flk:EGFP transgenic embryo assessed as reduction of high glucose-induced dilation of hyaloidretinal vessels at 10 to 20 uM treated 1 day post fertilization to 6 days post fertilization; assay type: functional, organism-based
# Outline: (§1)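 flk:EGFP transgenic embryos, five per well, were kept from 1 dpf in egg water with 30 mM glucose plus compound (10 or 20 μM) until 6 dpf. They were then fixed in 4% PFA, and lenses were isolated with the optic disc up and imaged by fluorescence. Diameters were taken in 3–4 main branches up to the first sub-branch. Percentage inhibition = [1 − (Tn − Cav)/(HGav − Cav)] × 100, from three independent experiments.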
# [2] = Antiglycation activity assessed as inhibition of advanced glycation end product formation after 7 days by spectrofluorometric analysis; assay type: physicochemical
# Outline: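 Bovine serum albumin (10 mg/mL) in 50 mM phosphate buffer pH 7.4 with 0.02% sodium azide was mixed with 0.2 M fructose/glucose solution and serially diluted compound, with aminoguanidine as positive control. Samples were incubated 7 days at 37 °C and fluorescence read at ex 350/em 450 nm, in triplicate. IC50 came from least-squares regression of log concentration against remaining activity.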
# Danio rerio [3] = species: Danio rerio; assay: Antidiabetic retinopathic activity in zebrafish flk:EGFP transgenic embryo assessed as reduction of high glucose-induced dilation of hyaloidretinal vessels at 20 uM treated 1 day postfertilization to 6 days postfertilization relative to control; assay type: functional; parameters: scale not given: the % may be the effect or the level left; outline: as §1
# Danio rerio [4] = species: Danio rerio; assay: Toxicity in zebrafish flk:EGFP transgenic embryo at 10 to 20 uM treated 1 day post fertilization to 6 days post fertilization; assay type: organism-based; settings: in vivo
# Danio rerio [5] = species: Danio rerio; assay: Antidiabetic retinopathic activity in zebrafish flk:EGFP transgenic embryo assessed as reduction of high glucose-induced dilation of hyaloidretinal vessels at 10 uM treated 1 day postfertilization to 6 days postfertilization relative to control; assay type: functional; parameters: scale not given: the % may be the effect or the level left; outline: as §1
Compound,Activity (Danio rerio [1]),IC50 [2] [µM],Activity (Danio rerio [3]) [%],Activity (Danio rerio [4]),Activity (Danio rerio [5]) [%]
OC[C@H]1O[C@@H](O[C@@H]2Cc3c(O)cc4c(c3O[C@H]2c2ccc(O)cc2)[C@@H]2c3c(O)cc(O)cc3O[C@](c3ccc(O)cc3)(O4)[C@H]2O)[C@H](O)[C@@H](O)[C@@H]1O,Active,32.1,,,
Oc1ccc([C@@H]2Oc3c(c(O)cc4c3[C@@H]3c5c(O)cc(O)cc5O[C@](c5ccc(O)cc5)(O4)[C@H]3O)C[C@H]2O)cc1,Active,34.7,,,
Oc1ccc([C@@H]2Oc3c(c(O)cc4c3[C@@H]3c5c(O)cc6c(c5O[C@](c5ccc(O)c(O)c5)(O4)[C@H]3O)[C@@H]3c4c(O)cc(O)cc4O[C@](c4ccc(O)cc4)(O6)[C@H]3O)C[C@H]2O)cc1,,17.4,164.1,Non-toxic,157.7
Oc1ccc([C@@]23Oc4cc(O)cc(O)c4[C@@H](c4c(cc(O)c5c4O[C@H](c4ccc(O)c(O)c4)[C@@H](O)C5)O2)[C@@H]3O)cc1,,14.1,104,,
Oc1ccc([C@@H]2Oc3c(c(O)cc4c3[C@@H]3c5c(O)cc6c(c5O[C@](c5ccc(O)cc5)(O4)[C@H]3O)[C@@H]3c4c(O)cc(O)cc4O[C@](c4ccc(O)cc4)(O6)[C@H]3O)C[C@H]2O)cc1,Active,39.8,,,
Oc1ccc([C@H]2Oc3c(c(O)cc4c3[C@@H]3c5c(O)cc(O)cc5O[C@](c5ccc(O)cc5)(O4)[C@H]3O)C[C@@H]2O)cc1,Active,33.5,,,
O=C(O[C@@H]1Cc2c(O)cc(O)cc2O[C@@H]1c1ccc(O)c(O)c1)c1cc(O)c(O)c(O)c1 [EPICATECHIN GALLATE],,15.1,,,
N=C(N)NN [PIMAGEDINE],,966,,,
Oc1cc(O)c2c(c1)O[C@H](c1ccc(O)c(O)c1)[C@H](O)C2 [(-)-EPICATECHIN],,13.6,,,

# — ChEMBL document CHEMBL2429848, “Proanthocyanidins from Spenceria ramalana and their effects on AGE formation in vitro and hyaloid-retinal vessel dilation in larval zebrafish in vivo” (J Nat Prod, 2013)
